These results are taken from publication PMC2931272 (Antiviral chemistry & chemotherapy, 2009).

For orientation: CC50 means the concentration giving 50% cytotoxicity. The half-life is how long it takes for the measured level to halve. Usually AUC stands for concentration integrated over time. A word on the clearance: it is the rate of elimination divided by the concentration.

For data set [1] the following is noted: pH 7.08, 37 °C; cited from earlier work.
The nature of data set [2]: Visual cytotoxicity in uninfected HFF's used in plaque reduction assays. It counts as cell-based. To be noted: human, uninfected human foreskin fibroblasts (HFF). For orientation: Plaques are areas of infected cells; plaque reduction assays count them against a control.
The nature of data set [3]: Cytotoxicity by neutral red assay in HFF. It counts as cell-based. Particulars: human, human foreskin fibroblasts (HFF).
Data set [4] in a line: Kinetics of hydrolysis at pH 7.0. To be noted: phosphate buffer. It counts as physicochemical.
The nature of data set [5]: Stability of prodrug / conversion to cyclopropavir in mouse plasma. The format is in vitro ADME. Particulars: for First order rate constant of conversion to cyclopropavir (5) / half live of conversion to cyclopropavir (5): 50 μM. The method in brief:
(§1)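 Blood was drawn by cardiac puncture from anaesthetised male Swiss-Webster mice into EDTA(K3) and iced; plasma was spun 10 min at 1100 × G, 4°C. Blood or plasma was spiked from a DMSO stock to a 50 μM final and held at 0°C (ice water) or 37°C. A no-incubation control was processed straight after spiking. Timed aliquots were frozen (blood first spun 2200 × G, 5 min, 4°C). Prodrug and parent were measured by HPLC, UV.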

The nature of data set [6]: Stability of prodrug / conversion to cyclopropavir in mouse whole blood. Particulars: for First order rate constant of conversion to cyclopropavir (5) / half live of conversion to cyclopropavir (5): 50 μM. The format is in vitro ADME. The method in brief: as §1
Data set [7] is described as follows: Pharmacokinetics after IV bolus dosing of prodrug. Particulars: mice, IV 24.6 mg/kg prodrug. It counts as in vivo.
Setting [8] is: analyte prodrug (6), two compartments model.

As to `CC(C)[C@H](N)C(=O)OCC(CO)OCn1cnc2c(=O)nc(N)[nH]c21` (stereo partly shown) [valganciclovir (2)], in data set [1], the half-life of hydrolysis is reported as 11 h.

Take `CC(C)[C@H](N)C(=O)OCC1(CO)C/C1=C/n1cnc2c(=O)[nH]c(N)nc21.Cl` (mixture of isomers) [Valcyclopropavir (6), (Z)-9-{[2-Hydroxymethyl-2-(L-valyloxymethyl)cyclopropylidene]methyl}guanine Hydrochloride]: the CC50 in data set [2] was more than 100 µM; in data set [3] it was more than 300 µM. The half-life at 2.25 mM in data set [4] was 22.5 h. In addition, the “First order rate constant of conversion to cyclopropavir (5)” value in data set [5] (0°C) is listed as 0.0010 min.^−1; in data set [5] (37°C), 0.0172 min.^−1; in data set [6] (mouse whole blood, 0°C) it was 0.0005 min.^−1; in data set [6] (mouse whole blood, 37°C), 0.0087 min.^−1. The “half live of conversion to cyclopropavir (5)” value was 727 min in data set [5] (0°C); 40.4 min in data set [5] (37°C); 1310 min in data set [6] (mouse whole blood, 0°C); 80 min in data set [6] (mouse whole blood, 37°C). For the same molecule, the “conversion of valcyclopropavir (6) to cyclopropavir (5), no incubation” value is 3.7% in data set [5] (processed immediately after spiking) and 9.0% in data set [6] (mouse whole blood, processed immediately after spiking). Moreover, the half-life at 50 μM in data set [6] (male, Swiss-Webster, mouse, whole blood) is 22 h. Besides, the “Rate constant of distribution phase, α” value in data set [7] (setting [8]) was found to be 0.25 min.^−1. In addition, the “Rate constant of elimination phase, β” value in data set [7] (setting [8]) stood at 0.00263 min.^−1. In data set [7] (setting [8]), the “Volume of main compartment, V” value is 0.0753 L/kg. Besides, the area under the curve (AUC) in data set [7] (male, Swiss-Webster, mouse, plasma, iv, 24.6 mg/kg, Area under the curve, AUC, analyte prodrug (6), single compartment first order elimination model) is 1020 ng·h/mL. For the same molecule, the clearance in data set [7] (male, Swiss-Webster, mouse, plasma, iv, 24.6 mg/kg, Clearance (Cl), analyte prodrug (6), single compartment first order elimination model) stood at 402 mL/min. Also, in data set [7] (male, Swiss-Webster, mouse, plasma, iv, 24.6 mg/kg, Half-life, T1/2, analyte prodrug (6), single compartment first order elimination model), the half-life turned out to be 2.68 h.

Regarding `Nc1nc2c(ncn2/C=C2/CC2(CO)CO)c(=O)[nH]1` [Cyclopropavir (5)], the cytotoxic concentration (CC50) is more than 100 µM in data set [2] and more than 380 µM in data set [3].

Regarding `Nc1nc(O)c2ncn(COC(CO)CO)c2n1` [Ganciclovir, reference compound], the CC50 in data set [2] and in data set [3] was more than 100 µM throughout.
